Results from ChEMBL document CHEMBL5653631, “A Potent and Selective ULK1 Inhibitor Suppresses Autophagy and Sensitizes Cancer Cells to Nutrient Stress” (iScience, 2018).

Assays:
[1] = molecular target: Bone morphogenetic protein receptor type-1B (Homo sapiens) (UniProt O00238); assay: Inhibition of human recombinant BMPR1B at 500 nM related to control ULK1
[2] = molecular target: Ribosomal protein S6 kinase alpha-6 (Homo sapiens) (UniProt Q9UK32); assay: Inhibition of human recombinant RSK4 at 500 nM in presence of ATP by radiometric assay relative to control
Sequence of Ribosomal protein S6 kinase alpha-6 (Homo sapiens) (Q9UK32 whole entry): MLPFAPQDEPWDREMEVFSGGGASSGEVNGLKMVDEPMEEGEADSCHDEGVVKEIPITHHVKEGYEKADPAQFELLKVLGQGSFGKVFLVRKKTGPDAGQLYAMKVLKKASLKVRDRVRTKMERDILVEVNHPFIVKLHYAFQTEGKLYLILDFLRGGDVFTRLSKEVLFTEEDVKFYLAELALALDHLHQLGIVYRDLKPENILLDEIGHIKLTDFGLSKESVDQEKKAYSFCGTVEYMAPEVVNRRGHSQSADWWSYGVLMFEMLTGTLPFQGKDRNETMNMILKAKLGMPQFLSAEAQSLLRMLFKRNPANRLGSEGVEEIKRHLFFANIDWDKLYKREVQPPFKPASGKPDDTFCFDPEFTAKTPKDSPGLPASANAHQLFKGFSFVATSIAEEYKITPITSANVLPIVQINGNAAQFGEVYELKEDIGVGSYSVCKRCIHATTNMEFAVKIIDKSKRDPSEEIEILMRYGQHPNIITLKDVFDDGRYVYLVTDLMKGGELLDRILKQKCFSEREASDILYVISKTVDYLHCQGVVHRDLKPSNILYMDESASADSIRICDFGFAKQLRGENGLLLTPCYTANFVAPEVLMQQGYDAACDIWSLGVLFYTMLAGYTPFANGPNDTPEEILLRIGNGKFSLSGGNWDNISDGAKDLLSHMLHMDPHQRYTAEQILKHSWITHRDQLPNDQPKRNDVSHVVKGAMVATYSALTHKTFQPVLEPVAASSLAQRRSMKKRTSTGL

[3] = molecular target: T1, Serine/threonine-protein kinase STK11 (Homo sapiens) (UniProt Q15831); assay: Inhibition of human recombinant LKB1 at 500 nM in presence of ATP by radiometric assay relative to control
T1 sequence (whole entry): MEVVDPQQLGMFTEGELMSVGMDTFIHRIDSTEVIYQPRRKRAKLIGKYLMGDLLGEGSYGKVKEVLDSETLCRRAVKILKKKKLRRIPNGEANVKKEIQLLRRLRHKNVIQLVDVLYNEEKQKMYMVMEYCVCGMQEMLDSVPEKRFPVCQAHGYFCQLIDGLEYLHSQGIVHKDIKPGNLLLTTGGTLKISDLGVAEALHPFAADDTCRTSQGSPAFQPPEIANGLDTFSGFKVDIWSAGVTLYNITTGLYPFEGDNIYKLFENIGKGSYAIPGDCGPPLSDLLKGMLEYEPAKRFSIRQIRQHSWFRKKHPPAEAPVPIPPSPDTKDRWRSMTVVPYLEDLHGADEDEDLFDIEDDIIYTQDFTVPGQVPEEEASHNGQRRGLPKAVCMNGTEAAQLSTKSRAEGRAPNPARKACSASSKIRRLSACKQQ

[4] = molecular target: cAMP-dependent protein kinase catalytic subunit beta (Homo sapiens) (UniProt P22694); assay: Inhibition of human recombinant PKACbeta at 500 nM related to control ULK1
[5] = molecular target: Mitogen-activated protein kinase kinase kinase kinase 1 (Homo sapiens) (UniProt Q92918); assay: Inhibition of human recombinant HPK1 at 15 nM related to control ULK1
Sequence of Mitogen-activated protein kinase kinase kinase kinase 1 (Homo sapiens) (Q92918 whole entry, looked up): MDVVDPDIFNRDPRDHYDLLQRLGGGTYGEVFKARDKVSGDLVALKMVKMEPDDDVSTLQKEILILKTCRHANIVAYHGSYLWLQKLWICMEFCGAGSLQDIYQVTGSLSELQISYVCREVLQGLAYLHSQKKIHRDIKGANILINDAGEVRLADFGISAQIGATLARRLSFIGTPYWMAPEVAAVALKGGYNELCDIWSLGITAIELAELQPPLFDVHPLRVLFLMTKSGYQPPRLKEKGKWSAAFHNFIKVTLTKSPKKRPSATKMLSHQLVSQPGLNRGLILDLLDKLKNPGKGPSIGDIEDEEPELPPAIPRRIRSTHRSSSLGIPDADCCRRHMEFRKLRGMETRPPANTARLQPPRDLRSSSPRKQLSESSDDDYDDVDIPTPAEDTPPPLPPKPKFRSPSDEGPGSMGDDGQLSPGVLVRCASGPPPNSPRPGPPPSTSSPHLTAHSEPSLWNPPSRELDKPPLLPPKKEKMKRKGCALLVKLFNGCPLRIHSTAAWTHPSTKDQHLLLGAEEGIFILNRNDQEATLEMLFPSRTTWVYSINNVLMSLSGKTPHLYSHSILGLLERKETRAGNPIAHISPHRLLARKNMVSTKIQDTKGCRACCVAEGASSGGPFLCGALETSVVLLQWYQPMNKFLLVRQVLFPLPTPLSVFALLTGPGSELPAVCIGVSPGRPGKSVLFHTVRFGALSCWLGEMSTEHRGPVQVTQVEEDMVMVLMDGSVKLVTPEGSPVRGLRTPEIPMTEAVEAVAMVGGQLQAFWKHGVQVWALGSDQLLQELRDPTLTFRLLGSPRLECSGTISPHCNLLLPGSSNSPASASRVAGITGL

[6] = molecular target: Tyrosine-protein kinase receptor UFO (Homo sapiens) (UniProt P30530); assay: Inhibition of human recombinant AXL at 15 nM related to control ULK1
Sequence of Tyrosine-protein kinase receptor UFO (Homo sapiens) (P30530 whole entry): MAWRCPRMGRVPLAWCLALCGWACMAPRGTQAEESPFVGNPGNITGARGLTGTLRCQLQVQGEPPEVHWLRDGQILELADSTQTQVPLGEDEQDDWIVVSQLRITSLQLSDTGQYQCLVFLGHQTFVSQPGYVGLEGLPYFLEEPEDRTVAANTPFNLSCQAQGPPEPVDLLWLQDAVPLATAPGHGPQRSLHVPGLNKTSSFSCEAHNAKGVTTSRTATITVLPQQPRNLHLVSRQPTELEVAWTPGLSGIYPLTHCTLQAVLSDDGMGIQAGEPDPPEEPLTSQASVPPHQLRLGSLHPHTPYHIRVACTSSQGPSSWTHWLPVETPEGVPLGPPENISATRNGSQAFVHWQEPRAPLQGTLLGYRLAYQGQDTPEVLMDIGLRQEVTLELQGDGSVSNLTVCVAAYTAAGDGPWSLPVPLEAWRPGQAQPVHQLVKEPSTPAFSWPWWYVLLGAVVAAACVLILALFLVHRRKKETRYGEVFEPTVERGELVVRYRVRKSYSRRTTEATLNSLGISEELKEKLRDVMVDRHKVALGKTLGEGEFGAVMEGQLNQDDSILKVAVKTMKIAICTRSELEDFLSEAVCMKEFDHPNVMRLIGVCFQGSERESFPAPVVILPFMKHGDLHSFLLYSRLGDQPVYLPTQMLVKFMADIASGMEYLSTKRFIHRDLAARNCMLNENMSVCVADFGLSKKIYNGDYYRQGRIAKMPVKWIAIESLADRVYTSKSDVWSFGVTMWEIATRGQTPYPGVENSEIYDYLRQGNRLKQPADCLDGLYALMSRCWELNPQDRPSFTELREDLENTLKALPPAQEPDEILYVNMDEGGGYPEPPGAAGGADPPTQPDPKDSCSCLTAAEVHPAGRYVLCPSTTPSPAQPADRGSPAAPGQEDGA
In short: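 Panel of 327 recombinant human kinases, each assayed in vitro by radiometric activity assay in duplicate at a single inhibitor concentration per compound, chosen with reference to its ULK1 inhibition. Activity remaining was expressed as percent of vehicle control, and percent inhibition was calculated as 100 minus percent activity remaining.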

[7] = molecular target: T2, Serine/threonine-protein kinase haspin (Homo sapiens) (UniProt Q8TF76); assay: Inhibition of human recombinant Haspin at 15 nM related to control ULK1
T2 sequence (whole entry): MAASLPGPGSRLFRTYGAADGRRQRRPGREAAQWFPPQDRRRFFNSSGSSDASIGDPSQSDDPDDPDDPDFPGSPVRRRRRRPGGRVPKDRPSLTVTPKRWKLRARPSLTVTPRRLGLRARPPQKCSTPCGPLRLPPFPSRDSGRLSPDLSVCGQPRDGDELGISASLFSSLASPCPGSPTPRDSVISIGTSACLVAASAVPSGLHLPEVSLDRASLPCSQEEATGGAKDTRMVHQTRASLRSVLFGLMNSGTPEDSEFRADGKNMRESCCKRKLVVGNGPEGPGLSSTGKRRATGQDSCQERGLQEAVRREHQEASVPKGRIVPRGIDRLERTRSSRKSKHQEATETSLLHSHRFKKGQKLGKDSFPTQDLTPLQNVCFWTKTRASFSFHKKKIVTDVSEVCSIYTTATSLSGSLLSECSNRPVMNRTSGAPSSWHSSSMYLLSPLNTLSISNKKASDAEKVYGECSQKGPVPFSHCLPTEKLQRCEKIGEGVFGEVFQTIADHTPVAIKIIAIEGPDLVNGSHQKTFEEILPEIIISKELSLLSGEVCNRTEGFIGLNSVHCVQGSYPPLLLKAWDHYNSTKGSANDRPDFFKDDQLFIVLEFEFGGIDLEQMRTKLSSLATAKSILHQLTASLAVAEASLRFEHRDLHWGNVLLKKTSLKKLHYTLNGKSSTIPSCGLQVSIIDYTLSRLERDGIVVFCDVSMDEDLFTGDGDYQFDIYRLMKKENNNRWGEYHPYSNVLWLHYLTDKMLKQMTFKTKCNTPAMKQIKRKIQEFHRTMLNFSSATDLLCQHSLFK

[8] = molecular target: T3, Serine/threonine-protein kinase BRSK1 (Homo sapiens) (UniProt Q8TDC3); assay: Inhibition of human recombinant BRSK1 at 15 nM in presence of ATP by radiometric assay relative to control
T3 sequence (whole entry): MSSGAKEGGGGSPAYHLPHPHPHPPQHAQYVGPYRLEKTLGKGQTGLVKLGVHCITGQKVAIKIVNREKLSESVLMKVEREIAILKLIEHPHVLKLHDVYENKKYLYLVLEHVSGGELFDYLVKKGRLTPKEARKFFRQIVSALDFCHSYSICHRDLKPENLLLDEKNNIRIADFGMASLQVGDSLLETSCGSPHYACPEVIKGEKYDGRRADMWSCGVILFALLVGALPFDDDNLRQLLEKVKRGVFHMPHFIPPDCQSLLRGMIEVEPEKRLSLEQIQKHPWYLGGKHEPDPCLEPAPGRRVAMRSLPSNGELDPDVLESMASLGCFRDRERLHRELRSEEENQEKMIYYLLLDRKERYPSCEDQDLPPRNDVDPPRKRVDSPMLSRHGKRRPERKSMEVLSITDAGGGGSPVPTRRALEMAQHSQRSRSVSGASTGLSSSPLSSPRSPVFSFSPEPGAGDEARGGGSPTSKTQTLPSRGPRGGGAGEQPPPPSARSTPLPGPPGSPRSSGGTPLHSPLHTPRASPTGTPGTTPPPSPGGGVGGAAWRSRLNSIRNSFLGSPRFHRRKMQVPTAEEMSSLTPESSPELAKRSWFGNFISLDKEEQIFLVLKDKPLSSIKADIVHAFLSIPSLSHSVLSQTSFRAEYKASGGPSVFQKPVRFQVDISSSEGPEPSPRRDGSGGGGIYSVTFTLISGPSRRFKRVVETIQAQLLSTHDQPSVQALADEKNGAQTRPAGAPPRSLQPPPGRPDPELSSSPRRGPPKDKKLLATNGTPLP
In short: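 Part of a radiometric in vitro activity panel of 327 recombinant human kinases. Each kinase was tested in duplicate at one inhibitor concentration. Activity remaining was expressed as a percentage of the vehicle control, and percent inhibition was taken as 100 minus that value.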

Sequence of Bone morphogenetic protein receptor type-1B (Homo sapiens) (O00238 whole entry): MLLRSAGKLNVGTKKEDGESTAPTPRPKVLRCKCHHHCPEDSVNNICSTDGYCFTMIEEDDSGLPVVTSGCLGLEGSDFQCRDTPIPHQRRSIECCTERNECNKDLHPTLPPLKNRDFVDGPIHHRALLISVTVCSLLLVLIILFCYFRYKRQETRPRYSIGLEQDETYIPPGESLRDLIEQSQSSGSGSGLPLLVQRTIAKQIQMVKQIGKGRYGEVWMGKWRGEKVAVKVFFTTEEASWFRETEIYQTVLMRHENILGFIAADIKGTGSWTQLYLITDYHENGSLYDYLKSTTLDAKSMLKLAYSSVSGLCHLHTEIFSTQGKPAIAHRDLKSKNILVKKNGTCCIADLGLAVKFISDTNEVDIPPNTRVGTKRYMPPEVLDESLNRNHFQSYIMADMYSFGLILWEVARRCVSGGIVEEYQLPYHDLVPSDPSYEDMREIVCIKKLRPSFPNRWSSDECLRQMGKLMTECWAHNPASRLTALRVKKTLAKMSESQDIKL

| fold change (FC) [1] | inhibition [2] | inhibition [3] | fold change (FC) [4] | fold change (FC) [5] | fold change (FC) [6] | fold change (FC) [7] | inhibition [8] | SMILES |
| --- | --- | --- | --- | --- | --- | --- | --- | --- |
| 0 | 33% | 12% | 0 | – | – | – | – | CNC(=O)c1ccccc1Oc1nc(Nc2cc(OC)c(OC)c(OC)c2)ncc1Br |
| – | – | – | – | 0 | 0.13 | 0 | 13% | CC(C)[C@H](NC(=O)c1cc(-c2cnn3cc(-c4ccc(OCCN5CCCCC5)cc4)cnc23)cs1)C(F)(F)F |
